ChEMBL document CHEMBL5724801, “EUbOPEN Chemogenomics Library - Multiplex” (2024)
Values joined by “and” are separate entries in the source; they are usually repeats but may differ in a detail not shown here. Identical values can stand only once.

system: U2OS; assay: Multiplex assay against U2OS; type: toxicity, cell-based; details: human, 12 h, 1 µM, compound concentration 1 uM
Outline: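 Cells were classed with CellPathfinder machine-learning gating, first as Hoechst high-intensity objects or normal cells, then (normal cells) as healthy, pyknosed or fragmented nuclei, and finally (pyknosed cells) as mitotic or apoptotic. Staining of live cells at seeding used Hoechst33342, BioTracker Green Microtubule Cytoskeleton Dye, MitoTracker Red and Annexin V Alexa Fluor 680, with imaging on a CQ1 microscope at 37°C and 5% CO2 after compound addition. Tubulin, mitochondrial-mass and membrane-permeability phenotypes are per cents of healthy-nucleus cells.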

Row | SMILES | Population Apoptotic (%) | Population Fragmented Nuclei (%) | Population Healthy Nuclei (%) | Population Hoechst High Intensity Objects (%) | Population Membrane Permeable-Phenotype (%) | Population Mitotic Cells (%) | Population Normal (%) | Population Pyknosed Nuclei (%) | Population Tubulin-Different-Phenotype (%) | Total Cell Count
1 | CN(C)CCOc1ccc(/C(=C(/CCCO)c2ccccc2)c2ccc(O)cc2)cc1 | 43.75% and 21.88% | 1.53% and 1.8% | 90.31% and 79.04% | 0 | 2.26% and 4.55% | 56.25% and 78.12% | 100 | 8.16% and 19.16% | 2.54% and 2.27% | 392 and 167
2 | COc1ccc(-n2c(C)c([N+](=O)[O-])c3ccc(O)cc32)cc1 | 45.24% and 38.46% | 0.72% and 4.55% | 89.23% and 88.07% | 0 | 2.14% and 5.16% | 54.76% and 61.54% | 100 | 10.05% and 7.39% | 0.8% and 1.29% | 418 and 176

same assay, conditions: human, 12 h, 1 µM, compound concentration 1 uM

Row | SMILES | Population Mitochondria Different-Phenotype (%)
3 | COc1ccc(-n2c(C)c([N+](=O)[O-])c3ccc(O)cc32)cc1 | 0.27% and 4.52%

same assay, conditions: human, 12 h, 10 µM, compound concentration 10 uM

Row | SMILES | Population Apoptotic (%) | Population Fragmented Nuclei (%) | Population Healthy Nuclei (%) | Population Hoechst High Intensity Objects (%) | Population Membrane Permeable-Phenotype (%) | Population Mitotic Cells (%) | Population Normal (%) | Population Pyknosed Nuclei (%) | Population Tubulin-Different-Phenotype (%) | Total Cell Count
4 | CN(C)CCOc1ccc(/C(=C(/CCCO)c2ccccc2)c2ccc(O)cc2)cc1 | 30.43% and 23.08% | 2.02% and 2.16% | 71.39% and 69.78% | 0 | 13.77% and 36.08% | 69.57% and 76.92% | 100 | 26.59% and 28.06% | 60.73% and 38.14% | 346 and 139
5 | COc1ccc(-n2c(C)c([N+](=O)[O-])c3ccc(O)cc32)cc1 | 24.32% and 50% | 1.07% and 1.43% | 90.99% and 84.29% | 0 | 1.42% and 6.78% | 75.68% and 50% | 100 | 7.94% and 14.29% | 4.01% and 0% | –

same assay, conditions: human, 12 h, 10 µM, compound concentration 10 uM

Row | SMILES | Population Mitochondria Different-Phenotype (%)
6 | COc1ccc(-n2c(C)c([N+](=O)[O-])c3ccc(O)cc32)cc1 | 0.47% and 5.08%

same assay, conditions: human, 24 h, 1 µM, compound concentration 1 uM

Row | SMILES | Population Apoptotic (%) | Population Fragmented Nuclei (%) | Population Healthy Nuclei (%) | Population Hoechst High Intensity Objects (%) | Population Membrane Permeable-Phenotype (%) | Population Mitotic Cells (%) | Population Normal (%) | Population Pyknosed Nuclei (%) | Population Tubulin-Different-Phenotype (%) | Total Cell Count
7 | CN(C)CCOc1ccc(/C(=C(/CCCO)c2ccccc2)c2ccc(O)cc2)cc1 | 35.85% and 30.56% | 0.75% and 3.24% | 89.35% and 80.09% | 0 | 0.63% and 4.05% | 64.15% and 69.44% | 100 | 9.91% and 16.67% | 1.67% and 1.16% | 535 and 216
8 | COc1ccc(-n2c(C)c([N+](=O)[O-])c3ccc(O)cc32)cc1 | 52.94% and 48% | 1.65% and 2.64% | 89.03% and 86.34% | 0 | 0.62% and 4.08% | 47.06% and 52% | 100 | 9.32% and 11.01% | 1.03% and 1.53% | 547 and 227

same assay, conditions: human, 24 h, 1 µM, compound concentration 1 uM

Row | SMILES | Population Mitochondria Different-Phenotype (%)
9 | COc1ccc(-n2c(C)c([N+](=O)[O-])c3ccc(O)cc32)cc1 | 0.21% and 4.08%

same assay, conditions: human, 24 h, 10 µM, compound concentration 10 uM

Row | SMILES | Population Apoptotic (%) | Population Fragmented Nuclei (%) | Population Healthy Nuclei (%) | Population Hoechst High Intensity Objects (%) | Population Membrane Permeable-Phenotype (%) | Population Mitotic Cells (%) | Population Normal (%) | Population Pyknosed Nuclei (%) | Population Tubulin-Different-Phenotype (%) | Total Cell Count
10 | CN(C)CCOc1ccc(/C(=C(/CCCO)c2ccccc2)c2ccc(O)cc2)cc1 | 44.63% and 34.25% | 2.92% and 1.89% | 67.64% and 52.2% | 0 | 12.23% and 26.51% | 55.37% and 65.75% | 100 | 29.44% and 45.91% | 51.08% and 46.99% | 411 and 159
11 | COc1ccc(-n2c(C)c([N+](=O)[O-])c3ccc(O)cc32)cc1 | 38.64% and 52.38% | 2.67% and 2.78% | 90% and 85.56% | 0 | 1.67% and 3.9% | 61.36% and 47.62% | 100 | 7.33% and 11.67% | 1.67% and 0% | –

same assay, conditions: human, 24 h, 10 µM, compound concentration 10 uM

Row | SMILES | Population Mitochondria Different-Phenotype (%)
12 | COc1ccc(-n2c(C)c([N+](=O)[O-])c3ccc(O)cc32)cc1 | 0.37% and 3.25%

same assay, conditions: human, 48 h, 1 µM, compound concentration 1 uM

Row | SMILES | Population Apoptotic (%) | Population Fragmented Nuclei (%) | Population Healthy Nuclei (%) | Population Hoechst High Intensity Objects (%) | Population Membrane Permeable-Phenotype (%) | Population Mitotic Cells (%) | Population Normal (%) | Population Pyknosed Nuclei (%) | Population Tubulin-Different-Phenotype (%) | Population Mitochondria Different-Phenotype (%)
13 | CN(C)CCOc1ccc(/C(=C(/CCCO)c2ccccc2)c2ccc(O)cc2)cc1 | 42.71% and 56.25% | 2% and 2.61% | 87.88% and 81.7% | 0.11% and 0% | 1.2% and 2% | 57.29% and 43.75% | 99.89% and 100% | 10.12% and 15.69% | 2.28% and 1.6% | –
14 | COc1ccc(-n2c(C)c([N+](=O)[O-])c3ccc(O)cc32)cc1 | 36.36% and 48.48% | 2.25% and 2.47% | 88.75% and 88.46% | 0% | 0.69% and 2.48% | 63.64% and 51.52% | 100% | 9% and 9.07% | 0.58% and 1.24% | 0% and 3.42%

same assay, conditions: human, 48 h, 1 µM, compound concentration 1 uM

Row | SMILES | Total Cell Count
15 | COc1ccc(-n2c(C)c([N+](=O)[O-])c3ccc(O)cc32)cc1 | 978 and 364

same assay, conditions: human, 48 h, 10 µM, compound concentration 10 uM

Row | SMILES | Population Apoptotic (%) | Population Fragmented Nuclei (%) | Population Healthy Nuclei (%) | Population Hoechst High Intensity Objects (%) | Population Mitotic Cells (%) | Population Normal (%) | Population Pyknosed Nuclei (%) | Population Tubulin-Different-Phenotype (%) | Population Membrane Permeable-Phenotype (%) | Population Mitochondria Different-Phenotype (%)
16 | CN(C)CCOc1ccc(/C(=C(/CCCO)c2ccccc2)c2ccc(O)cc2)cc1 | 54.89% and 66.67% | 4.64% and 2.86% | 74.08% and 49.14% | 0 | 45.11% and 33.33% | 100 | 21.28% and 48% | 26.13% and 55.81% | – | –
17 | COc1ccc(-n2c(C)c([N+](=O)[O-])c3ccc(O)cc32)cc1 | 56.82% and 55.26% | 3.3% and 3.1% | 87.91% and 83.79% | 0 | 43.18% and 44.74% | 100 | 8.79% and 13.1% | 1.7% and 2.88% | 0.91% and 4.12% | 0.11% and 3.7%
